{"data": "Measurements gathered from unrelated publications", "observed": "enzyme activity", "action": "inhibitor", "LCK phosphorylated": "Tyrosine-protein kinase Lck, phosphorylated (LCK, Homo sapiens, UniProt P06239)", "LCK": "Tyrosine-protein kinase Lck (LCK, Homo sapiens, UniProt P06239)", "note": "Compare with care: the assays were run in different laboratories."}
{"SMILES": "COc1cc(Cl)c(C(=O)N[C@@H](CN[C@H]2CC[C@@H](N)CC2)Cc2ccc(C#N)cc2)cc1-c1ccc(CN[C@H](C)c2ccc(C)cc2)o1", "target": "LCK phosphorylated", "concentration": "1 µM", "remaining activity": "85%"}
{"SMILES": "O=c1cc(-c2cccc3c2Sc2ccccc2S3)oc(N2CCOCC2)c1", "target": "LCK", "concentration": "0.5 µM", "remaining activity": "98.1%"}
{"SMILES": "CCCOc1ccc(OC)c(F)c1C(=O)c1ccc(C(=O)N[C@@H]2CNC[C@H]2NC(=O)c2ccc3[nH]ncc3c2)cc1", "target": "LCK", "concentration": "10 µM", "remaining activity": "21%"}
{"SMILES": "Cc1ccc(NC(=O)c2ccc(C)c(C(F)(F)F)c2)cc1C#Cc1nn(C2CCC(O)CC2)c2ncnc(N)c12 (centres unmarked)", "target": "LCK phosphorylated", "concentration": "10 µM", "remaining activity": "0%"}
{"SMILES": "CCN(CC)CCNC(=O)c1c(C)[nH]c(/C=C2\\C(=O)Nc3ccc(Cl)cc32)c1C", "target": "LCK", "concentration": "0.5 µM", "remaining activity": "11.8%"}
{"SMILES": "O=C(Nc1cnn(-c2csc(C(=O)NC3COC3)c2)c1)Nc1c(F)cccc1Cl", "target": "LCK", "concentration": "5 µM", "remaining activity": "94.2%"}
{"SMILES": "Oc1cccc(-c2nc(N3CCOCC3)c3oc4ncccc4c3n2)c1", "target": "LCK", "concentration": "10 µM", "remaining activity": "85%"}
{"SMILES": "Cc1cnc(NC2CCOCC2)nc1-n1cnc(C(=O)NC(CN)c2cc(F)cc(Cl)c2)c1 (centres unmarked)", "target": "LCK", "method": "radiometric", "concentration": "1 µM", "remaining activity": "100%"}
{"SMILES": "CC(C)(O)[C@H]1CC[C@H](Nc2ccc3ncc(-c4cccc(C(F)(F)F)c4)n3n2)CC1", "target": "LCK", "concentration": "1 µM", "remaining activity": "11.1%"}
{"SMILES": "C[S+]([O-])c1ccc(-c2nc(-c3ccncc3)c(-c3ccc(F)cc3)[nH]2)cc1 (centres unmarked)", "target": "LCK", "concentration": "0.5 µM", "remaining activity": "95%"}
{"SMILES": "Cc1sc(C(=O)NC2COC2)cc1-n1cc(NC(=O)Nc2c(F)cccc2Cl)cn1", "target": "LCK", "concentration": "10 µM", "remaining activity": "46.5%"}
{"SMILES": "CC(C)(C)C(=O)c1sc(NC2CCCCC2)nc1N", "target": "LCK", "concentration": "10 µM", "remaining activity": "85%"}
{"SMILES": "COc1cc(Nc2cnc(C#N)c(O[C@H](C)CN(C)C)n2)ncc1-c1cnn(C)c1", "target": "LCK", "method": "radiometric", "concentration": "10 µM", "remaining activity": "20%"}
{"SMILES": "CC(C)(C)c1nc2c(s1)c1nc(N)ncc1c1ccc(NS(=O)(=O)c3c(F)cccc3F)c(F)c12", "target": "LCK", "method": "radiometric", "concentration": "1 µM", "remaining activity": "80%"}
{"SMILES": "COc1cc(Nc2c(C#N)cnc3cc(OCCCN4CCN(C)CC4)c(OC)cc23)c(Cl)cc1Cl", "target": "LCK", "concentration": "0.5 µM", "remaining activity": "1.88%"}
{"SMILES": "Cc1[nH]c(/C=C2\\C(=O)Nc3ccc(F)cc32)c(C)c1C(=O)N[C@H]1CCN(C(=O)N(C)C)C1", "target": "LCK", "concentration": "1 µM", "remaining activity": "42%"}
{"SMILES": "Oc1cccc(-c2nc(N3CCOCC3)c3oc4ncccc4c3n2)c1", "target": "LCK", "concentration": "0.5 µM", "remaining activity": "98%"}
{"SMILES": "FC(F)c1nc2ccccc2n1-c1nc(N2CCOCC2)nc(N2CCOCC2)n1", "target": "LCK", "concentration": "10 µM", "remaining activity": "89%"}
{"SMILES": "N#CCCc1ccc2c(c1)-c1[nH]c3ccc([N+](=O)[O-])cc3c1CC(=O)N2", "target": "LCK", "concentration": "0.5 µM", "remaining activity": "78.2%"}
{"SMILES": "CCN(CC)c1ccc(C2=NNC(=O)CC2C)cc1[N+](=O)[O-] (centres unmarked)", "target": "LCK phosphorylated", "concentration": "10 µM", "remaining activity": "104%"}
